Source: ChEMBL document CHEMBL4004857, “Synthesis and biological evaluation of novel pyrazolic chalcone derivatives as novel hepatocellular carcinoma therapeutics” (Eur J Med Chem, 2017)
The source made the active and inactive calls. The rule behind the calls is not given here.

Tests used:
Huh-7 [1] = test: Growth inhibition of human HuH7 cells at cytotoxic IC100 measured every 10 mins for first 24 hrs and every 30 mins for remaining 48 hrs by RT-CES analysis; type: functional, cell-based
MRC5 = test: Cytotoxicity against human MRC5 cells assessed as growth inhibition after 72 hrs by SRB assay; type: cell-based; settings: Homo sapiens, MRC5, 72 h; read-out: IC50
In short: (§1)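 Cells seeded at 2000–3000 per well and grown 24 h at 37C, then treated in triplicate with compounds dissolved in DMSO over a 40–0.3 range for 72 h. Cells were fixed with 10% TCA for 1 h, stained with 0.4% SRB in 1% acetic acid, washed with 1% acetic acid and air-dried. Bound dye was solubilized in 10 mM Tris base and read at 515 nm. % inhibition and IC50 were calculated against DMSO-only controls.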

HepG2 [2] = test: Induction of apoptosis in human HepG2 cells assessed as decrease in cyclin B1 protein expression level at cytotoxic IC100 measured after 24 hrs by Western blot method; type: functional, cell-based
SNU-475 [3] = test: Induction of apoptosis in human SNU475 cells assessed as PARP cleavage at cytotoxic IC100 measured after 24 hrs by Western blot method; type: functional, cell-based
HepG2 [4] = test: Increase in p21 protein expression in human HepG2 cells at cytotoxic IC100 measured after 24 hrs by Western blot method relative to control; type: functional
HepG2 [5] = test: Growth inhibition of human HepG2 cells at cytotoxic IC100 measured every 10 mins for first 24 hrs and every 30 mins for remaining 48 hrs by RT-CES analysis; type: functional, cell-based
SNU-475 [6] = test: Induction of apoptosis in human SNU475 cells assessed as accumulation at G2/M phase at cytotoxic IC100 measured after 48 hrs by propidium iodide staining based flow cytometry; type: functional, cell-based
In short: (§2)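 After 24, 48 and 72 h, cells were fixed in ice-cold 70% ethanol for 3 h, stained with propidium iodide, and cell-cycle distribution was read on a MUSE Cell Analyzer.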

HCT-116 = test: Cytotoxicity against human HCT116 cells assessed as growth inhibition after 72 hrs by SRB assay; type: functional, cell-based; settings: HCT-116, 72 h; in short: as §1
SNU-475 [7] = test: Growth inhibition of human SNU475 cells at cytotoxic IC100 measured every 10 mins for first 24 hrs and every 30 mins for remaining 48 hrs by RT-CES analysis; type: functional, cell-based
HepG2 [8] = test: Induction of apoptosis in human HepG2 cells assessed as condensed nuclei at cytotoxic IC100 measured after 72 hrs by light microscopic method; type: functional, cell-based
HepG2 [9] = test: Induction of apoptosis in human HepG2 cells assessed as accumulation at subG1 phase at cytotoxic IC100 measured after 72 hrs by propidium iodide staining based flow cytometry; type: functional, cell-based; in short: as §2
HepG2 [10] = test: Cytotoxicity against human HepG2 cells assessed as growth inhibition after 72 hrs by SRB assay; type: functional, cell-based; settings: HepG2, 72 h; in short: as §1
Mahlavu [11] = test: Cytotoxicity against human Mahlavu cells assessed as growth inhibition after 72 hrs by SRB assay; type: functional, cell-based; in short: as §1
Huh-7 [12] = test: Cytotoxicity against human HuH7 cells assessed as growth inhibition after 72 hrs by SRB assay; type: functional, cell-based; settings: Huh-7, 72 h; in short: as §1
[13] = biological target: T1, Retinoblastoma-associated protein (Homo sapiens) (UniProt P06400); test: Inhibition of retinoblastoma phosphorylation in human SNU475 cells at cytotoxic IC100 measured after 24 hrs by Western blot method; type: cell-based
T1 sequence (whole entry): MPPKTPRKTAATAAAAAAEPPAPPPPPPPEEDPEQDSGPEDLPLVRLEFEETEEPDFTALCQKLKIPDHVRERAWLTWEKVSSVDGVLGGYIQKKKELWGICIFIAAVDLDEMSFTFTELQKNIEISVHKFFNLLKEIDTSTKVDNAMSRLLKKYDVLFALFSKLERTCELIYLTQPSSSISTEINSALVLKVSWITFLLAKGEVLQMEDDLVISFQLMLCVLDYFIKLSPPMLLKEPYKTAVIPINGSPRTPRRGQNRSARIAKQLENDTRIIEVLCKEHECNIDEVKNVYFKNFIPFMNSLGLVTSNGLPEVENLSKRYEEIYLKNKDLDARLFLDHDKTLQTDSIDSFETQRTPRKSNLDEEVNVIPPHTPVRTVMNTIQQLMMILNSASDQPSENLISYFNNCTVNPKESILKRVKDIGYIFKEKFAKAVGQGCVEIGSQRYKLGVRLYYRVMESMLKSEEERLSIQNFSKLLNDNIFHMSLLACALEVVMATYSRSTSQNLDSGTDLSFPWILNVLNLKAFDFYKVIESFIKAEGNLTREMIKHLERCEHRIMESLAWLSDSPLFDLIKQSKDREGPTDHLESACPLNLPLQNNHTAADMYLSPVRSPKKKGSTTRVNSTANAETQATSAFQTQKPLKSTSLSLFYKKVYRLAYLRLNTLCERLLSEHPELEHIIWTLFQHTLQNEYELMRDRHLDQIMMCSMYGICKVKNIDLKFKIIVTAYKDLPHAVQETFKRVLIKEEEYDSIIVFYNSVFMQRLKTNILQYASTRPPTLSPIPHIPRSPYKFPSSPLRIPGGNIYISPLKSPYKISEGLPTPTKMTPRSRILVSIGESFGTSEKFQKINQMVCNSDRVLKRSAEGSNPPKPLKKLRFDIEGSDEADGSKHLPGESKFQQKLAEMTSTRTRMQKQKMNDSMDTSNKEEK

Mahlavu [14] = test: Growth inhibition of human Mahlavu cells at cytotoxic IC100 measured every 10 mins for first 24 hrs and every 30 mins for remaining 48 hrs by RT-CES analysis; type: functional, cell-based
[15] = biological target: T1, Retinoblastoma-associated protein (Homo sapiens); test: Inhibition of retinoblastoma phosphorylation in human HepG2 cells at cytotoxic IC100 measured after 24 hrs by Western blot method; type: cell-based
SNU-475 [16] = test: Increase in p21 protein expression in human SNU475 cells at cytotoxic IC100 measured after 24 hrs by Western blot method relative to control; type: functional
Homo sapiens = species: Homo sapiens; test: Inhibition of tubulin polymerization (unknown origin)
HepG2 [17] = test: Induction of apoptosis in human HepG2 cells assessed as condensed nuclei at cytotoxic IC100 measured after 48 hrs by DAPI/Annexin-V-Fluos staining based fluorescent microscopic method; type: functional, cell-based
In short: (§3)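 Cells on coverslips were treated after 24 h in culture and stained 48 h later with Annexin-V-Fluos plus DAPI nuclear stain. Cells were then examined by fluorescence microscopy for Annexin V-positive cells with condensed nuclei.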

[18] = biological target: G2/mitotic-specific cyclin-B1 (Homo sapiens) (UniProt P14635); test: Inhibition of Cyclin B1 phosphorylation at Ser147 residue in human HepG2 cells at cytotoxic IC100 measured after 24 hrs by Western blot method; type: cell-based
SNU-475 [19] = test: Induction of apoptosis in human SNU475 cells assessed as condensed nuclei at cytotoxic IC100 measured after 72 hrs by light microscopic method; type: functional, cell-based
HepG2 [20] = test: Induction of apoptosis in human HepG2 cells assessed as decrease in CDK expression level at cytotoxic IC100 measured after 24 hrs by Western blot method; type: functional; parameters: scale not given: the % may be the effect or the level left
SNU-475 [21] = test: Induction of apoptosis in human SNU475 cells assessed as decrease in CDK expression level at cytotoxic IC100 measured after 24 hrs by Western blot method; type: functional, cell-based
MCF7 = test: Cytotoxicity against human MCF7 cells assessed as growth inhibition after 72 hrs by SRB assay; type: functional, cell-based; settings: MCF7, 72 h; in short: as §1
MCF-12A = test: Cytotoxicity against human MCF12A cells assessed as growth inhibition after 72 hrs by SRB assay; type: cell-based; in short: as §1
SNU-475 [22] = test: Cytotoxicity against human SNU475 cells assessed as growth inhibition after 72 hrs by SRB assay; type: functional, cell-based; settings: SNU-475, 72 h; in short: as §1
SNU-475 [23] = test: Induction of apoptosis in human SNU475 cells assessed as condensed nuclei at cytotoxic IC100 measured after 48 hrs by DAPI/Annexin-V-Fluos staining based fluorescent microscopic method; type: functional, cell-based; in short: as §3
HepG2 [24] = test: Induction of apoptosis in human HepG2 cells assessed as accumulation at G2/M phase at cytotoxic IC100 measured after 48 hrs by propidium iodide staining based flow cytometry; type: functional, cell-based; in short: as §2
SNU-475 [25] = test: Induction of apoptosis in human SNU475 cells assessed as accumulation at subG1 phase at cytotoxic IC100 measured after 72 hrs by propidium iodide staining based flow cytometry; type: functional, cell-based; in short: as §2
HepG2 [26] = test: Induction of apoptosis in human HepG2 cells assessed as PARP cleavage at cytotoxic IC100 measured after 24 hrs by Western blot method; type: functional, cell-based

Sequence of G2/mitotic-specific cyclin-B1 (Homo sapiens) (P14635 whole entry): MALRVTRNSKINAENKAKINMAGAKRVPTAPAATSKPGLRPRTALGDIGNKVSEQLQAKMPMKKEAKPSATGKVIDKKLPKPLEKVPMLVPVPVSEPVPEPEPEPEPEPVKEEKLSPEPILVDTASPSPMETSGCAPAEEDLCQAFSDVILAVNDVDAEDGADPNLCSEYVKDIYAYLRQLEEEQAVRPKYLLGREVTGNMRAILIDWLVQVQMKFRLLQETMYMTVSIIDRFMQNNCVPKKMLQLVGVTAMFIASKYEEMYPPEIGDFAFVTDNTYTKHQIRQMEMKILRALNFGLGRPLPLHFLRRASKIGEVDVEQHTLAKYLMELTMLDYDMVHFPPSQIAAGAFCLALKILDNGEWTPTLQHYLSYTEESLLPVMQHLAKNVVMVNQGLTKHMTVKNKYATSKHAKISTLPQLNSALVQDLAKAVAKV

SMILES | growth inhibition (GI) (Huh-7 [1]) | IC50 (MRC5) [µM] | Activity (SNU-475 [3]) | growth inhibition (GI) (HepG2 [5]) | Activity (SNU-475 [6]) | IC50 (HCT-116) [µM] | growth inhibition (GI) (SNU-475 [7]) | Activity (HepG2 [8]) | Activity (HepG2 [9]) | IC50 (HepG2 [10]) [µM] | IC50 (Mahlavu [11]) [µM] | IC50 (Huh-7 [12]) [µM] | growth inhibition (GI) (Mahlavu [14]) | inhibition (Homo sapiens) | Activity (HepG2 [17]) | Activity (SNU-475 [19]) | IC50 (MCF7) [µM] | IC50 (MCF-12A) [µM] | IC50 (SNU-475 [22]) [µM] | Activity (SNU-475 [23]) | other results
COc1ccc(OC)c(C(=O)/C=C/c2cn(-c3ccccc3)nc2-c2cccnc2)c1 | Active | 2.7 | Active | Active | Active | 1 | Active | Active | Active | 3.4 | 2 | 1.3 | Active | inactive | Active | Active | 1.5 | 2.4 | 1.9 | Active | Activity (HepG2 [2]): Active; fold change (FC) (HepG2 [4]): 5 - 6; inhibition [13]: Active; inhibition [15]: Active; fold change (FC) (SNU-475 [16]): 2; inhibition [18]: 50%; Activity (HepG2 [20]): 50%; Activity (SNU-475 [21]): Active; Activity (HepG2 [24]): Active; Activity (SNU-475 [25]): Active; Activity (HepG2 [26]): Active
COc1cc(OC)c(C(=O)/C=C/c2cn(-c3ccccc3)nc2-c2cccnc2)c(OC)c1 | Active | 1.3 | Active | Active | Active | 0.3 | Active | Active | Active | 1.4 | 1.1 | 0.5 | Active | inactive | Active | Active | 1 | 1.2 | 0.8 | Active | Activity (HepG2 [24]): Active; Activity (SNU-475 [25]): Active; Activity (HepG2 [26]): Active
COc1ccc(OC)c(C(=O)/C=C/c2cn(-c3ccccc3)nc2-c2ccncc2)c1 | Active | 3.1 | Active | Active | Active | 0.9 | Active | Active | Active | 4.8 | 1.6 | 1.7 | Active | inactive | Active | Active | 1.4 | 3 | 2 | Active | Activity (HepG2 [2]): Active; fold change (FC) (HepG2 [4]): 5 - 6; inhibition [13]: Active; inhibition [15]: Active; fold change (FC) (SNU-475 [16]): 2; inhibition [18]: 50%; Activity (HepG2 [20]): 50%; Activity (SNU-475 [21]): Active; Activity (HepG2 [24]): Active; Activity (SNU-475 [25]): Active; Activity (HepG2 [26]): Active
